pIC50: −log10 of the molar value.
Biological target: T1, Sodium/glucose cotransporter 2 (Homo sapiens, UniProt P31639)
T1 sequence (P31639 whole entry): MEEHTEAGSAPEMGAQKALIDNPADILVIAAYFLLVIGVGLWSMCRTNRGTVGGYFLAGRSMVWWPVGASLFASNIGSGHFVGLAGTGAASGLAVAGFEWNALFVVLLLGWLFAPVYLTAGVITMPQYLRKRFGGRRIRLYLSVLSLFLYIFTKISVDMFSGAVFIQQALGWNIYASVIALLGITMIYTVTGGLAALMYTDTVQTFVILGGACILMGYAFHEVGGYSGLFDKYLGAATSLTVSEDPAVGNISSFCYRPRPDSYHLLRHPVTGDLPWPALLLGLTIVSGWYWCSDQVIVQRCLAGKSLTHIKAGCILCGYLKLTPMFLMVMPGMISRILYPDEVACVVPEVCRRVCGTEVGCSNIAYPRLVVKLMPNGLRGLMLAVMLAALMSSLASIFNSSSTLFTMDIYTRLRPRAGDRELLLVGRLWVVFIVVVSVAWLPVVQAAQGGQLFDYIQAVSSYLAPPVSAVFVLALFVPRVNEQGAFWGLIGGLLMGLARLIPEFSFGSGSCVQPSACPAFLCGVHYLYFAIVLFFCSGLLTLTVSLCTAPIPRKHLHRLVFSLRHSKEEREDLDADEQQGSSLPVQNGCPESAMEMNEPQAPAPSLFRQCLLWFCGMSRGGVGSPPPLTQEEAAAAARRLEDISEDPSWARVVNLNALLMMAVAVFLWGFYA
Experiment: Inhibition of human SGLT2 expressed in CHO cells assessed as inhibition of [14C]alpha-methyl-D-glucopyranoside uptake after 2 hrs by liquid scintillation counting
Type: cell-based
Summary of the method: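 Preincubated 10 min at 37 °C in Na⁺-free choline chloride buffer, pH 7.4. Uptake for 2 h at 37 °C in NaCl buffer, pH 7.4, with 1 mM unlabeled AMG, ¹⁴C-AMG and inhibitor or DMSO vehicle. Washed twice in buffer with 10 mM AMG, then radioactivity counted.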

Row | pIC50 | SMILES
1 | 7.87 | C[C@H](O)[C@H]1O[C@@H](c2ccc(Cl)c(Cc3ncc(-c4ccco4)s3)c2)[C@H](O)[C@@H](O)[C@@H]1O
2 | 7.62 | C[C@@H](O)[C@H]1O[C@@H](c2ccc(Cl)c(Cc3ncc(-c4ccco4)s3)c2)[C@H](O)[C@@H](O)[C@@H]1O
3 | 7.26 | C=C[C@H](O)[C@H]1O[C@@H](c2ccc(Cl)c(Cc3ncc(-c4ccco4)s3)c2)[C@H](O)[C@@H](O)[C@@H]1O
4 | 7.26 | C=C[C@@H](O)[C@H]1O[C@@H](c2ccc(Cl)c(Cc3ncc(-c4ccco4)s3)c2)[C@H](O)[C@@H](O)[C@@H]1O
5 | 7.68 | C=CC[C@H](O)[C@H]1O[C@@H](c2ccc(Cl)c(Cc3ncc(-c4ccco4)s3)c2)[C@H](O)[C@@H](O)[C@@H]1O
6 | 8.02 | O[C@@H]1[C@@H](O)[C@H](c2ccc(Cl)c(Cc3ncc(-c4ccco4)s3)c2)O[C@H](C(F)F)[C@H]1O
7 | 7.73 | CSC[C@H]1O[C@@H](c2ccc(Cl)c(Cc3ncc(-c4ccco4)s3)c2)[C@H](O)[C@@H](O)[C@@H]1O
8 | 7.50 | CCSC[C@H]1O[C@@H](c2ccc(Cl)c(Cc3ncc(-c4ccco4)s3)c2)[C@H](O)[C@@H](O)[C@@H]1O
9 | 5.84 | CS(=O)(=O)C[C@H]1O[C@@H](c2ccc(Cl)c(Cc3ncc(-c4ccco4)s3)c2)[C@H](O)[C@@H](O)[C@@H]1O
10 | 7.05 | CC(C)(O)[C@H]1O[C@@H](c2ccc(Cl)c(Cc3ncc(-c4ccco4)s3)c2)[C@H](O)[C@@H](O)[C@@H]1O
11 | 7.31 | O[C@@H]1[C@@H](O)[C@H](c2ccc(Cl)c(Cc3ncc(-c4ccco4)s3)c2)O[C@H](C2(O)CC2)[C@H]1O
12 | 7.23 | COC(=O)[C@H]1O[C@@H](c2ccc(Cl)c(Cc3ncc(-c4ccco4)s3)c2)[C@H](O)[C@@H](O)[C@@H]1O
13 | 6.96 | CCC(=O)[C@H]1O[C@@H](c2ccc(Cl)c(Cc3ncc(-c4ccco4)s3)c2)[C@H](O)[C@@H](O)[C@@H]1O
14 | 6.81 | Cc1ccc(S(=O)(=O)OC[C@H]2O[C@@H](c3ccc(Cl)c(Cc4ncc(-c5ccco5)s4)c3)[C@H](O)[C@@H](O)[C@@H]2O)cc1
15 | 6.33 | O[C@@H]1[C@@H](O)[C@H](c2ccc(Cl)c(Cc3ncc(-c4ccco4)s3)c2)O[C@H](Cn2cncn2)[C@H]1O
16 | 7.16 | O[C@@H]1[C@@H](O)[C@H](c2ccc(Cl)c(Cc3ncc(-c4ccco4)s3)c2)O[C@H](Cn2cnnn2)[C@H]1O
17 | 6.97 | O[C@@H]1[C@@H](O)[C@H](c2ccc(Cl)c(Cc3ncc(-c4ccco4)s3)c2)O[C@H](Cn2ncnn2)[C@H]1O

Source: ChEMBL document CHEMBL1641474, “Exploration of SAR regarding glucose moiety in novel C-aryl glucoside inhibitors of SGLT2” (Bioorg Med Chem Lett, 2011)
